Source: ChEMBL document CHEMBL5528013 (Eur J Med Chem, 2024)
The source made the active and inactive calls. No cut-off for these calls is given here.

Experiments:
K562 = test: Antiproliferative activity against human K562 cells assessed as inhibition of cell growth incubated for 72 hrs by resazurin dye based assay; format: functional; conditions: K562, 72 h
Summary of the method: (§1)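 Logarithmic-phase cells were seeded at 5000 per well and treated 24 h later, in triplicate, with various concentrations for 72 h. MOLM14 lines were grown in RPMI with 10 % FBS, and other lines per provider instructions, all at 37 °C and 5 % CO2. Resazurin was then added for 4–6 h and fluorescence read. GI50 was taken from percent growth versus DMSO control, fitted with a variable-slope normalized-response model; at least three runs.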

MOLM-14 [1] = test: Antiproliferative activity against human MOLM-14 cells assessed as inhibition of cell growth incubated for 72 hrs by resazurin dye based assay; format: functional; conditions: MOLM-14, 72 h; summary of the method: as §1
MDA-MB-231 = test: Antiproliferative activity against human MDA-MB-231 cells lacking FLT3 activating mutations assessed as inhibition of cell growth incubated for 72 hrs by resazurin dye based assay; format: functional; conditions: MDA-MB-231, 72 h; summary of the method: as §1
MOLM-14 [2] = test: Antiproliferative activity against human MOLM-14 cells harboring FLT3-D835Y mutant assessed as inhibition of cell growth incubated for 72 hrs by resazurin dye based assay; format: functional; conditions: MOLM-14, 72 h; summary of the method: as §1
[3] = biological target: T1, Receptor-type tyrosine-protein kinase FLT3 (Homo sapiens, UniProt P36888); test: Inhibition of FLT3 (unknown origin) by bioluminescent ADP-Glo assay
T1 sequence (P36888 whole entry): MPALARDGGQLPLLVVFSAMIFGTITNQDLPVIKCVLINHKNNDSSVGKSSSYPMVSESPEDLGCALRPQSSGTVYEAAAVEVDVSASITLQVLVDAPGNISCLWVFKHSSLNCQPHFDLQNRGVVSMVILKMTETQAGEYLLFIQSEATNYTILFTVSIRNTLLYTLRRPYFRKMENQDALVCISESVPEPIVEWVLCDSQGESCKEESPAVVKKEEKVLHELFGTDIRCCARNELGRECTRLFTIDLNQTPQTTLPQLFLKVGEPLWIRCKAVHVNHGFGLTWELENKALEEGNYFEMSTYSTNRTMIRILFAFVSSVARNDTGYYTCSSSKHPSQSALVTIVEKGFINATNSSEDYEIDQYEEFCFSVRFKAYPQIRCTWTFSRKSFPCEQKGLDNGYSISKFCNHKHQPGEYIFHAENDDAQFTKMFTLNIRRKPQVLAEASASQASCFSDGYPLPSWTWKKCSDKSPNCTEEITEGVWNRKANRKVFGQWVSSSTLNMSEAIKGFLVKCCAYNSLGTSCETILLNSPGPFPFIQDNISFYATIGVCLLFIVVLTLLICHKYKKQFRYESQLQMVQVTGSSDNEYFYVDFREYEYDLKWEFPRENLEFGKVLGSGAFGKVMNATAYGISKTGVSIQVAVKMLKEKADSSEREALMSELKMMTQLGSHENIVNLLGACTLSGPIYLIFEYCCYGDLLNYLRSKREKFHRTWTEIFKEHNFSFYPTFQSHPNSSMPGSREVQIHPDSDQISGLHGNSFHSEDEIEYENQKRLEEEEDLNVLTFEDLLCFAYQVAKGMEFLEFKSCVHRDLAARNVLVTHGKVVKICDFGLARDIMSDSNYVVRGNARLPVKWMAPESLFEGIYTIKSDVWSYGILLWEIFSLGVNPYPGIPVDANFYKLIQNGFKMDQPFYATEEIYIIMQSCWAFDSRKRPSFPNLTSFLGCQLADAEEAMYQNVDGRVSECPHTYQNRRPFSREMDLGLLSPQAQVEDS

MOLM-14 [4] = format: functional, cell-based; conditions: Homo sapiens, MOLM-14, 72 h
[5] = Cytotoxicity against HEK293 cells lacking FLT3 activating mutations assessed as inhibition of cell growth incubated for 72 hrs by resazurin dye based assay; format: toxicity; conditions: human; summary of the method: as §1
[6] = biological target: Receptor-type tyrosine-protein kinase FLT3 (Homo sapiens) (UniProt P36888); conditions: dose 4.5 nM, time 1.0 hrs
[7] = biological target: Mast/stem cell growth factor receptor Kit (Homo sapiens, UniProt P10721); test: Binding affinity to KIT (unknown origin) at 4.5 nM incubated for 1 hr by KINOMEscan analysis; conditions: 0.0045 µM
Summary of the method: (§2)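 Competition binding panel: DNA-tagged kinases combined with beads carrying immobilized biotinylated ligand and test compound in binding buffer (20 % SeaBlock, 0.17x PBS, 0.05 % Tween 20, 6 mM DTT). Compound diluted from 100x DMSO stocks. Incubated 1 h at room temperature with shaking, then washed. Bound kinase eluted with non-biotinylated ligand for 30 min. Kinase in eluate quantified by qPCR.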

MOLM-14 [8] = test: Inhibition of ERK phosphorylation in human MOLM-14 cells at 1 times IC50 incubated for 2 hrs by Western blot analysis; format: cell-based
MOLM-14 [9] = format: cell-based; conditions: Homo sapiens, time 2.0 hrs
MOLM-14 [10] = test: Inhibition of ERK phosphorylation in human MOLM-14 cells harboring FLT3 D835Y mutant at 10 times IC50 incubated for 2 hrs by Western blot analysis relative to control; format: cell-based
MOLM-14 [11] = test: Inhibition of ERK phosphorylation in human MOLM-14 cells harboring FLT3 D835Y mutant at 1 times IC50 incubated for 2 hrs by Western blot analysis; format: cell-based
[12] = biological target: High affinity nerve growth factor receptor (Homo sapiens) (UniProt P04629); test: Inhibition of TRKA (unknown origin) at 4.5 nM incubated for 1 hr by KINOMEscan analysis relative to control; summary of the method: as §2
MOLM-14 [13] = test: Inhibition of ERK phosphorylation in human MOLM-14 cells at 10 times IC50 incubated for 2 hrs by Western blot analysis relative to control; format: cell-based

High affinity nerve growth factor receptor (Homo sapiens), sequence (P04629 33-796 limits assumed): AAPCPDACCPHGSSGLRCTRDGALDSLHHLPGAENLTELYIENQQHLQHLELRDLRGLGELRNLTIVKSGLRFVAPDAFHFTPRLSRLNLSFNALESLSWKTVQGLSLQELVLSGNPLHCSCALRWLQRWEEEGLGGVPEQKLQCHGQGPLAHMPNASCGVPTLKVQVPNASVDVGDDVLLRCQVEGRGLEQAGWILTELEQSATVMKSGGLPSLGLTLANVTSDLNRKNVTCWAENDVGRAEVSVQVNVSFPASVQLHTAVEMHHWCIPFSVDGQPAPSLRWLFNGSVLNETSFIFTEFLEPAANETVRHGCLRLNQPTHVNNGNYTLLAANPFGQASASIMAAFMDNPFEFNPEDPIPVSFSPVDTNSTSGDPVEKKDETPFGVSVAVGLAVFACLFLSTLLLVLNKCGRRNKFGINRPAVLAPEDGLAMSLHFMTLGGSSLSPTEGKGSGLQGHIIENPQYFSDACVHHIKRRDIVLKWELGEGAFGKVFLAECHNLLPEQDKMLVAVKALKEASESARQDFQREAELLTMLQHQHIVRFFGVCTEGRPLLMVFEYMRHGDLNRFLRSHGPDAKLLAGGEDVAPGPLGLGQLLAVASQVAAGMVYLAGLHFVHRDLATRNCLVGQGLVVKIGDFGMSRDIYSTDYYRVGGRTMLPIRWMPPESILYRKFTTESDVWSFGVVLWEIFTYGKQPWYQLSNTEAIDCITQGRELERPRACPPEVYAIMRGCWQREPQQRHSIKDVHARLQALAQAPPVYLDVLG
Mast/stem cell growth factor receptor Kit, sequence (P10721 whole entry): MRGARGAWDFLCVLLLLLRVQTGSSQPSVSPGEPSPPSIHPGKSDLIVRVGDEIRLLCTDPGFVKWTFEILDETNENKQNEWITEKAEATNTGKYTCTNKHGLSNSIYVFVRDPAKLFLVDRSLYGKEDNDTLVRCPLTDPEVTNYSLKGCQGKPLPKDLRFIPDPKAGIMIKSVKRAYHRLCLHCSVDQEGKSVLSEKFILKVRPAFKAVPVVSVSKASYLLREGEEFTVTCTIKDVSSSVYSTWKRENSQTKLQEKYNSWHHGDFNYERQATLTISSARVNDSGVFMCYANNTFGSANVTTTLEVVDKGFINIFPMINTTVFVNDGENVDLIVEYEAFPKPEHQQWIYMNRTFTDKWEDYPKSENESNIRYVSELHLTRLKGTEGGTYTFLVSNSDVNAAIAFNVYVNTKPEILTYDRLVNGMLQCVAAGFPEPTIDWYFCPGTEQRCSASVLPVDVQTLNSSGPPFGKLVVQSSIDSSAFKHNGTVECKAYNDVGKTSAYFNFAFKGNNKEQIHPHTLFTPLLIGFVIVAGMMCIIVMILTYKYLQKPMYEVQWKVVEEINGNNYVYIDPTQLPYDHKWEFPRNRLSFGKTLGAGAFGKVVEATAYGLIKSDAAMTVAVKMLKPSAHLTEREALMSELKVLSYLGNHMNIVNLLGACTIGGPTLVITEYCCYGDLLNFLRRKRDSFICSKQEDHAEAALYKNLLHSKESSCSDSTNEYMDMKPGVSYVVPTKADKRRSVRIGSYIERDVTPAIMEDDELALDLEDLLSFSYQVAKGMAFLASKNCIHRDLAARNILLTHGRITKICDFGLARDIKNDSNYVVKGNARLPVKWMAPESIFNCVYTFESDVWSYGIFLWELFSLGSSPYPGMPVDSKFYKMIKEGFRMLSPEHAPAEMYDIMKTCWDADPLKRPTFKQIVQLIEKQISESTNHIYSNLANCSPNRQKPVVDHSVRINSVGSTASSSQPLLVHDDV

| IC50 (K562) [nM] | IC50 (MOLM-14 [1]) [nM] | IC50 (MDA-MB-231) [nM] | IC50 (MOLM-14 [2]) [nM] | IC50 [3] [nM] | IC50 (MOLM-14 [4]) [nM] | inhibition [6] [%] | inhibition [12] [%] | Structure (SMILES) | IC50 at 72 h [5] [nM] | inhibition (INH) [7] | inhibition (MOLM-14 [8]) | inhibition (MOLM-14 [9]) | inhibition (MOLM-14 [10]) [%] | inhibition (MOLM-14 [11]) | inhibition (MOLM-14 [13]) [%] |
| --- | --- | --- | --- | --- | --- | --- | --- | --- | --- | --- | --- | --- | --- | --- | --- |
| 969 | 2.49 | > 1000 | 4.64 | 6.63 | 14 | – | – | COc1ccc(Nc2cccc(-c3cnc4cc(-c5cnn(C)c5)ccn34)n2)cc1OC | > 1000 | – | – | – | – | – | – |
| > 1000 | 4.55 | > 1000 | 3.16 | 7.94 | 8.34 | > 65 | > 65 | Cn1cc(-c2ccn3c(-c4cccc(Nc5ccc(S(C)(=O)=O)cc5)n4)cnc3c2)cn1 | > 1000 | Not Active | Active | Active | 100 | Active | 100 |
